PAFAH1B3 FP inh – PAFAH1B3 (human) inhibition | recombinant PAFAH1B3, FP-rhodamine probe, fluorescence polarization | inhibition, % at 3.39 µM | AID 492972 | actives 0.28% (n = 340,000) | Q15102;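 active means inhibition above the screen-wide average of all tested compounds plus 3 SD, cut at about 25% in these data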
Target sequence (Q15102 whole entry, looked up): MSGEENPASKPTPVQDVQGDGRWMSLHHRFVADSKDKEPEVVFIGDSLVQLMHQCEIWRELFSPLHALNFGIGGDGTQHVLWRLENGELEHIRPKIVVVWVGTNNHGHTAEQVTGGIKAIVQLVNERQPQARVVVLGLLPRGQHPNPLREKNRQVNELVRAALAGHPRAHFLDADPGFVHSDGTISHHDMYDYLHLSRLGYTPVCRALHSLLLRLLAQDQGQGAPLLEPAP
GRIN3A LBD mod – NR3A (human) ligand-binding domain modulation; actives 2.5% (n = 340,000); Tm shift relative to glycine control, % at 25 µM; NR3A LBD differential scanning fluorimetry, Tm shift; 0% = protein alone, 100% = glycine-bound protein; AID 1259313;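 active means melting temperature shift of at least 10% of the positive control shift, at one fixed dose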
PAFAH1B2 FP inh – blocks human PAF acetylhydrolase 1b catalytic subunit 2 | inhibition, % at 3.39 µM | actives 1.2% (n = 340,000) | AID 492953 | recombinant PAFAH1B2, FP-rhodamine activity probe, fluorescence polarization | P68402;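 active means inhibition above the mean of all tested compounds plus 3 SD, cut at about 24% in these data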
Target sequence (P68402 whole entry, looked up): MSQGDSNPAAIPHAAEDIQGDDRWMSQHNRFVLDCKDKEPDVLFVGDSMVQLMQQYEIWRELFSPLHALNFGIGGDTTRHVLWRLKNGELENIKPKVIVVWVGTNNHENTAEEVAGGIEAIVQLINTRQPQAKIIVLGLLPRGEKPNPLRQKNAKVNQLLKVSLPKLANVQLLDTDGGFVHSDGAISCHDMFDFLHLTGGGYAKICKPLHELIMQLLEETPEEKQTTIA
PAFAH2 FP inh – PAFAH2 (human) inhibition; Q99487; recombinant PAFAH2, FP-rhodamine activity probe, fluorescence polarization; inhibition, % at 3.39 µM; actives 0.99% (n = 340,000);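 active means inhibition above the mean over all tested compounds plus 3 SD, cut at about 30% in these data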;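 further: inhibitors block probe labeling of enzyme so polarization drops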
UCH37 inh – blocks the human deubiquitinase UCH37 | actives 0.33% (n = 330,000) | inhibition, % (no concentration beside the values) | purified proteasome/UCH37, Ub-AMC cleavage fluorescence | Q9Y5K5;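 active means mean inhibition over replicate wells above about 20%, limit read from the data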
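Reagent: Ub-AMC substrate; assay system: Proteasome-associated human UCH37 deubiquitinase; controls: no-proteasome and no-compound wells; read-out: % inhibition of Ub-AMC cleavage fluorescence; timing: 30 min preincubation with enzyme, 25 min cleavage at room temperature; signal: AMC fluorescence from Ub-AMC cleavage, excitation 355 nm, emission 460 nm; buffer or medium: Tris-HCl pH 7.4 plus ovalbumin, ATP-MgCl2, DTT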
pPAFAH inh – pPAFAH (human) enzyme inhibition. recombinant pPAFAH, FP-rhodamine probe fluorescence polarization. actives 1.5% (n = 330,000). Q13093. inhibition, % at 3.39 µM. AID 463082;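 active means inhibition above the mean inhibition across the screen plus 3 SD, cut at about 25% in these data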;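 further: inhibitors block binding of the rhodamine activity-based probe so polarization drops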
PAFAH2 FP conf – confirmation of human PAFAH2 inhibitors | actives 65% (n = 2,300) | AID 493030 | recombinant PAFAH2, FP-rhodamine activity probe, fluorescence polarization | shares compounds with PAFAH2 FP inh | inhibition, % at 3.39 µM;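 active means mean inhibition over three repeats above a set limit taken from the earlier primary screen, cut at about 30% in these data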;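 further: inhibitor blocks binding of rhodamine activity probe so polarization falls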
Hits are given with their value; n = inactive; x = no result shown. Rows were chosen to be rich in hits. Some 4.8% of all compounds tested hit in one or more screens of this group.

SMILES	PAFAH1B3 FP inh	GRIN3A LBD mod	PAFAH1B2 FP inh	PAFAH2 FP inh	UCH37 inh	pPAFAH inh	PAFAH2 FP conf
CC1CCCN(C(=O)COC(=O)c2ccc3[nH]c4c(c3c2)CCCC4)C1 (centres undefined)	n	n	n	41.2	n	n	n
O=C(COCC(=O)NN=Cc1ccc(F)cc1)NN=Cc1ccc(F)cc1	x	x	x	x	n	x	x
Nc1nonc1-n1nnc(C(=O)NN=Cc2ccccc2Cl)c1-c1ccccc1	x	x	x	x	n	x	x
CC(C)(C=NO)/[N+]([O-])=C/c1ccccc1C(F)(F)F	x	x	x	x	n	x	x
CCOc1ccc(C(=O)NCC(=O)OCc2nnc(-c3ccccc3)o2)cc1OCC	n	n	n	59.5	n	n	53.4
COc1ccc(C=NNc2nnc(-c3ncc[nH]3)c3ccccc23)cc1	x	x	x	x	n	x	x
Cc1ccc(S(=O)(=O)NN=Cc2cc(Cl)ccc2O)cc1	n	n	n	n	n	x	x
CC1CCCC(NC(=O)COC(=O)c2cc3ccccc3oc2=O)C1C (centres undefined)	n	n	n	37	n	n	n
COc1cccc(OCc2cc(C=NNC(=O)c3ccn[nH]3)ccc2OC)c1	x	x	x	x	n	x	x
CSCCC(NS(=O)(=O)c1ccc(Cl)cc1)C(=O)OCC(=O)N(C(C)C)C(C)C (centres undefined)	n	n	n	n	n	n	x
CC(=NNC(=O)Cn1ccc(C(F)(F)F)n1)c1ccco1	x	x	x	x	n	x	x
COc1cccc(-c2nc3ccc(O)cc3c(=O)o2)c1	n	n	n	72	n	n	52
Cc1ccc(CSc2nnc(SCC(=O)N/N=C/c3c[nH]c4ccccc34)s2)cc1	n	n	n	29.8	x	x	31.2
COc1ccc2oc(C(=O)OCC(=O)Nc3ccccc3)c(C)c2c1	n	n	n	61	n	n	52
CC(C)NC(=S)N/N=C/c1cc(Br)ccc1O	n	n	n	31.8	x	n	32.1
CCC(=NN=C(CC)c1ccccc1)c1ccccc1	x	x	x	x	n	x	x
CCCCC1=NN2C(=N)CC(=O)N=C2S1	n	n	n	33.4	n	n	n
O=C(COC(=O)/C=C/c1ccccc1[N+](=O)[O-])NCC(F)(F)F	n	n	n	29.9	n	n	n
O=C(COC(=O)/C=C/c1ccc(OC(F)F)cc1)NC1CCCCCC1	n	n	n	74.9	n	n	69.8
O=C(COC(=O)/C=C/c1ccccc1)NCc1cccs1	n	n	n	61	n	n	47
Cc1ccc(/C=C/C(=O)OCC(=O)NCc2cccs2)o1	n	n	n	68	n	n	53
O=C(Cc1c[nH]c2ccccc12)N1CCN(S(=O)(=O)c2ccc(Cl)cc2)CC1	n	n	n	n	n	x	x
CC(C)(C)c1ccc(C(=O)OCC(=O)NCc2ccco2)cc1	n	n	n	55	n	n	57
Cc1cc(C(=O)OCC(=O)Nc2cccc([N+](=O)[O-])c2)c(C)o1	n	n	n	74.8	n	n	78.1
CCCCOC(=O)Nc1ccc(S(=O)(=O)Nc2cc(C)nc(C)n2)cc1	n	n	n	n	n	n	x
SMILES	PAFAH1B3 FP inh	GRIN3A LBD mod	PAFAH1B2 FP inh	PAFAH2 FP inh	UCH37 inh	pPAFAH inh	PAFAH2 FP conf
COc1cc(/C=C/C(=O)OCC(=O)N2CCC(C)CC2)ccc1O	n	n	n	56	n	n	45
CC1CCCC(NC(=O)COC(=O)c2cccnc2Cl)C1C (centres undefined)	n	n	n	67	n	n	51
COc1ccc(C(=O)c2sc3nc(-c4ccc(OC)cc4)ccc3c2N)cc1	n	n	n	n	n	n	x
COc1ccc(-c2csc(NC(=S)NC(=O)c3ccco3)n2)cc1Br	n	n	n	n	n	n	x
CCN(c1ccccc1)S(=O)(=O)c1cc(NC(=O)COC(=O)C2CC2)ccc1Cl	n	n	n	69.1	n	n	58.7
Cc1ccccc1NC(=S)NN=C1CC(C)(C)Oc2ccc(O)cc21	x	x	x	x	n	x	x
Cc1sc(NC(=O)CSc2n[nH]c(N)n2)c(C#N)c1C	n	n	n	n	x	x	x
CCCOc1ccc(Cc2nn3c(=O)c(=Cc4ccco4)sc3nc2=O)cc1	x	x	x	x	n	x	x
